The values that follow come from paper PMC4077287 (Angewandte Chemie (International ed. in English), 2013).

Test [1] has as its system caspase-3 activity in HeLa cell lysates. Briefly: Caspase-3 assay of lysates of Dox-treated HeLa cells. Format: cell-based. Conditions: doxorubicin 2 μM, 24 h.
Test [2] deals with caspase-3 level in HeLa tumor xenograft. Briefly: Caspase-3 level detected in Dox-treated tumors. The test is classed as in vivo, nude mice. The note with it: intratumoral Dox 0.2 mg, 4 days post treatment. In short, it runs like this:
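HeLa xenografts on the right shoulder of nude mice were imaged before and 4 days after intratumoral Dox (0.2 mg). The 18F-labeled caspase-3-activatable nano-aggregation tracer or its D-peptide control (5–15 MBq) was given i.v. by tail vein. Static 5 min PET scans were taken at 65, 125 and 182 min post injection. Tumor and muscle uptake was reported as %ID/g, with the tumor/muscle ratio taken from average region uptake.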

The test system of the next test is apoptotic tumors. Conditions: ref 7a; cited from earlier work.

`COc1cccc2c1C(=O)c1c(O)c3c(c(O)c1C2=O)C[C@@](O)(C(=O)CO)C[C@@H]3O[C@H]1C[C@H](N)[C@H](O)[C@H](C)O1` [Dox, doxorubicin]: the “caspase-3 activity of lysates of Dox-treated cells vs non-treated cells” value in test [1] is on record as 9.5 fold. Besides, the “caspase-3 level increase in treated tumors” value in test [2] was determined as 1.9 fold. `O=C1C(=O)N(Cc2cn(CC[18F])nn2)c2ccc(S(=O)(=O)N3CCCC3COc3ccc(F)cc3F)cc21` (stereo not drawn) [[^18F]ICMT-11]: the “trend of uptake in apoptotic tumors over time after injection” value in the test with apoptotic tumors was “decreased over the time after injection”.
